From PMC3566574 (Organic & biomolecular chemistry, 2012)

What was measured:
LasR [1] = biological target: T1, LasR (Pseudomonas aeruginosa, UniProt P25084); experiment: LasR agonism reporter gene assay; format: cell-based; details: 100 μM, normalized to OdDHL at 100 μM (100%); triplicate, error ≤10%
LasR [2] = biological target: T1, LasR; experiment: LasR antagonism reporter gene assay; format: cell-based; details: 100 μM against OdDHL at 10 nM; triplicate, error ≤10%
AbaR [3] = experiment: AbaR agonism reporter gene assay; format: cell-based, Acinetobacter baumannii; details: 100 μM, normalized to OH-dDHL at 100 μM (100%); triplicate, error ±10%
Outline: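 Overnight A. baumannii abaI::lacZ culture diluted 1:100 in LB (pH 7.0), added to test compound from DMSO stock (final 100 or 10 μM), incubated statically at 37 °C for 18–24 h. OD600 read; aliquot lysed with Z buffer, CHCl3 and 0.1% SDS; ONPG 20 min at […], stopped with 1 M Na2CO3; A420/A550 converted to Miller units. Triplicate; scaled to 100 μM OH-dDHL (100%).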

AbaR [4] = experiment: AbaR antagonism reporter gene assay; format: cell-based, Acinetobacter baumannii; details: 100 μM against OH-dDHL at 700 nM; triplicate, error ±10%

T1 sequence (P25084 whole entry): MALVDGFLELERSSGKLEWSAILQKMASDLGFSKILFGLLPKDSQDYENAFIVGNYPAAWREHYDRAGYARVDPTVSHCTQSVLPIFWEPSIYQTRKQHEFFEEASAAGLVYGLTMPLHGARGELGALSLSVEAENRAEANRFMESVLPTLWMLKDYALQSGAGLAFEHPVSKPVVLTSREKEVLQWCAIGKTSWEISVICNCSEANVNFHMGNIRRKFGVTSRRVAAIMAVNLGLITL

CCCc1cn(CC(=O)NC2CCOC2=O)nn1 (stereo not shown) [I-A]
Activation [%] LasR (LasR [1]): 0%
Inhibition [%] LasR (LasR [2]): 55%
Activation [%] AbaR (AbaR [3]): 0%
Inhibition [%] AbaR (AbaR [4]): 47%
